Measurements published in ChEMBL document CHEMBL1138061, “A thienopyridazinone-based melanin-concentrating hormone receptor 1 antagonist with potent in vivo anorectic properties” (J Med Chem, 2006).

Columns and labels:
[1] = target: T1, Melanin-concentrating hormone receptor 1 (Rattus norvegicus, UniProt P97639); test: Binding affinity to chimeric rat/human MCH1R stably expressed in HEK293 cells; assay type: cell-based
In short: (§1)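 Each value is the average of at least two replicate determinations.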

[2] = Intrinsic clearance in human liver microsomes; assay type: ADME, Microsome
In short: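 Intrinsic human clearance was determined in human liver microsomes. Standard error is estimated below 10%, based on a reference compound run as a standard.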

[3] = target: T2, Voltage-gated inwardly rectifying potassium channel KCNH2 (Homo sapiens, UniProt Q12809); test: Displacement of [3H]dofetilide from human ERG channel
T2 sequence (Q12809 whole entry): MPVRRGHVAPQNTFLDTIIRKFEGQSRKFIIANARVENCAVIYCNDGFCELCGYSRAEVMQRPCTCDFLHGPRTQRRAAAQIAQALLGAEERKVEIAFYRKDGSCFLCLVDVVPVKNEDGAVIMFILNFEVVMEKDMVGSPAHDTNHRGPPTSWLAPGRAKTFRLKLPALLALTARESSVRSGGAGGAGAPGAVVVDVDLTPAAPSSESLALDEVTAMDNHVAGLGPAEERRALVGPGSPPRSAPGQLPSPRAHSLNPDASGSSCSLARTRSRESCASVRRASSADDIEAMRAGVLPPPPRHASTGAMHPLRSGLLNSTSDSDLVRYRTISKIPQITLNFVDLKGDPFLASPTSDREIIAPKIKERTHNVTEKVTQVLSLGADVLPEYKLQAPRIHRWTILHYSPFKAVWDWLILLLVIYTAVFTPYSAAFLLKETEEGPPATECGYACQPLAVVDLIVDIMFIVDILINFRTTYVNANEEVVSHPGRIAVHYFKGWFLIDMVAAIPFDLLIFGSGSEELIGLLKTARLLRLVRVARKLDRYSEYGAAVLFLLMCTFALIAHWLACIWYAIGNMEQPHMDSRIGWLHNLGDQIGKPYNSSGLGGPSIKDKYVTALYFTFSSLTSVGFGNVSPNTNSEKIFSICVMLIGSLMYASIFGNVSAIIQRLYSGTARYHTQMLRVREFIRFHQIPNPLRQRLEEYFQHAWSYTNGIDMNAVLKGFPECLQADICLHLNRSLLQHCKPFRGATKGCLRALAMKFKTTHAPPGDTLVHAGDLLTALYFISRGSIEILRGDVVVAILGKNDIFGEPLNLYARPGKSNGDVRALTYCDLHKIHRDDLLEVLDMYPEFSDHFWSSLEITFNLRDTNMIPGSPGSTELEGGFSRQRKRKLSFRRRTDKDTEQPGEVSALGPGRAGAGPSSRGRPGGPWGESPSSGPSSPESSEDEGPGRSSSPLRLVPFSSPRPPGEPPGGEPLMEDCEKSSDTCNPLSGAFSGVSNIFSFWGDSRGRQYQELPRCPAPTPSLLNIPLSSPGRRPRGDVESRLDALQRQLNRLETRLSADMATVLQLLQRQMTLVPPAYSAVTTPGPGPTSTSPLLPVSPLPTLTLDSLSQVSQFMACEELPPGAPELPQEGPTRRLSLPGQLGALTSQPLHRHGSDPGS

[4] = Half life in Sprague-Dawley rat at 10 mg/kg, po and 2.5 mg/kg, iv; assay type: ADME, organism-based; details: in vivo
In short: (§2)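 Rats dosed 10 mg kg-1 orally and 2.5 mg kg-1 iv. AUC and Cmax come from the oral dose. Brain levels were measured 1 h and 4 h after oral dosing and expressed as brain/plasma ratios at those times. Vd, clearance and t1/2 were derived from the same dosing.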

[5] = Clearance in Sprague-Dawley rat at 10 mg/kg, po and 2.5 mg/kg, iv; assay type: ADME, organism-based; details: in vivo
[6] = Bioavailability in Sprague-Dawley rat at 10 mg/kg, po and 2.5 mg/kg, iv; assay type: ADME, organism-based; details: in vivo
[7] = target: T1, Melanin-concentrating hormone receptor 1; test: Activity at chimeric rat/human MCH1R by accumulation of GTPgammaS; in short: as §1
[8] = Cmax in Sprague-Dawley rat plasma at 10 mg/kg, po; assay type: ADME, organism-based; parameters: dose 10 mg/kg, route oral; in short: as §2
[9] = Brain to plasma ratio in Sprague-Dawley rat at 10 mg/kg, po and 2.5 mg/kg, iv after 1 hour; assay type: ADME, organism-based; in short: as §2
[10] = Brain concentration in Sprague-Dawley rat at 10 mg/kg, po after 1 hour; assay type: ADME, organism-based; parameters: dose 10 mg/kg, route oral; details: read-out: Drug uptake; in short: as §2
[11] = AUC in Sprague-Dawley rat at 10 mg/kg, po; assay type: ADME, organism-based; parameters: dose 10 mg/kg, route oral; details: plasma; in short: as §2
[12] = Volume of distribution in Sprague-Dawley rat at 10 mg/kg, po and 2.5 mg/kg, iv; assay type: ADME, organism-based; details: in vivo, read-out: Vdss; in short: as §2
[13] = Brain to plasma ratio in Sprague-Dawley rat at 10 mg/kg, po and 2.5 mg/kg, iv after 4 hours; assay type: ADME, organism-based; in short: as §2
[14] = Brain concentration in Sprague-Dawley rat at 10 mg/kg, po after 4 hours; assay type: ADME, organism-based; parameters: dose 10 mg/kg, route oral; details: read-out: Drug uptake; in short: as §2
[15] = Selectivity for MCH1R over muscarinic M3R
[16] = Plasma concentration in Sprague-Dawley rats at 1 mg/kg after 14 days; assay type: ADME, organism-based; parameters: dose 1 mg/kg; details: rat
[17] = target: T3, Muscarinic acetylcholine receptor M1 (Homo sapiens, UniProt P11229); test: Binding affinity to muscarinic M1R
T3 sequence (P11229 whole entry): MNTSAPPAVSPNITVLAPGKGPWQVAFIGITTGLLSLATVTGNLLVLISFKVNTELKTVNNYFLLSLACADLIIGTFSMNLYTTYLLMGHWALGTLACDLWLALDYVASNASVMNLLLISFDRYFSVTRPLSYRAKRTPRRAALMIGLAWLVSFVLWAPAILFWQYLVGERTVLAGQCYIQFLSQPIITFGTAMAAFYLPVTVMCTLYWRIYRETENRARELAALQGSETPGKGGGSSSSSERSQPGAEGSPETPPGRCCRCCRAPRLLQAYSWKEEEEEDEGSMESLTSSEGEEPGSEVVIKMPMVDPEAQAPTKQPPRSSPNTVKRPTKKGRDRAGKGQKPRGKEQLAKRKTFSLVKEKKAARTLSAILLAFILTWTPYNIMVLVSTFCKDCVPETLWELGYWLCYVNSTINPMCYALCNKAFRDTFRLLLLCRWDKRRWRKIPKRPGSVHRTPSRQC

CYP2D6 = CYP2D6 (Homo sapiens, UniProt P10635); test: Inhibition of cytochrome P450 2D6 at 5 uM; assay type: ADME; details: read-out: Activity
Sequence of CYP2D6 (P10635 whole entry): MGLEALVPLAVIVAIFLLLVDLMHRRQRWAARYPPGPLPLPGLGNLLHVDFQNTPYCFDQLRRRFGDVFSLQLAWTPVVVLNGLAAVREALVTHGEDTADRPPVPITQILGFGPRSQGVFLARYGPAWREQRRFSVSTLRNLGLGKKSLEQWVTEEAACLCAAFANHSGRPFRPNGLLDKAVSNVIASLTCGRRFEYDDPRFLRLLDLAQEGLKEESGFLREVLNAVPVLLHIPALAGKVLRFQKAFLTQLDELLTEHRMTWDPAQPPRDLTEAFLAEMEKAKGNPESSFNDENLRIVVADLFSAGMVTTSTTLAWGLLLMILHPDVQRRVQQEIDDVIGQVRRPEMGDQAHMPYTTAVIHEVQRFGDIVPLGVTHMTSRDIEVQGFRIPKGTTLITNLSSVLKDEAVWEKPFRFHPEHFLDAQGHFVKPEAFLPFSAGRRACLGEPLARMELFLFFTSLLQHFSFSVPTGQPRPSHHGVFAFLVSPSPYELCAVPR

[18] = target: T2, Voltage-gated inwardly rectifying potassium channel KCNH2; test: Affinity for human ERG channel by patch clamp assay; assay type: functional
CYP3A4 = CYP3A4 (Homo sapiens, UniProt P08684); test: Inhibition of cytochrome P450 3A4 at 5 uM; assay type: ADME; details: read-out: Activity
Sequence of CYP3A4 (P08684 whole entry): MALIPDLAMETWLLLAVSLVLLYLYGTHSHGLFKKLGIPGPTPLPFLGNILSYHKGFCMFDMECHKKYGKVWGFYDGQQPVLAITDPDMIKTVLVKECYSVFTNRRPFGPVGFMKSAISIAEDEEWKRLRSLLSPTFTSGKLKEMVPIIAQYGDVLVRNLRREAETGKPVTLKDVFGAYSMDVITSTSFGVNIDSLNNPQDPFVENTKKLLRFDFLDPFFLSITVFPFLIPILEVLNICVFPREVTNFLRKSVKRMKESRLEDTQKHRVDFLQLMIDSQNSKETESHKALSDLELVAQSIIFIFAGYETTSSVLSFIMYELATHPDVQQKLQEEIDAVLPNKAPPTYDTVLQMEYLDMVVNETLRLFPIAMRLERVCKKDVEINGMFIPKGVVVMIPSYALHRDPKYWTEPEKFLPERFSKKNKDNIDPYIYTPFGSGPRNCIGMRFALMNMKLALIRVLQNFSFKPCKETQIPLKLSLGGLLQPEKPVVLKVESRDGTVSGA

[19] = Plasma concentration in Sprague-Dawley rats at 1 mg/kg after 1 day; assay type: ADME, organism-based; parameters: dose 1 mg/kg; details: rat
[20] = target: Muscarinic acetylcholine receptor M3 (Homo sapiens, UniProt P20309); test: Binding affinity to muscarinic M3R
Sequence of Muscarinic acetylcholine receptor M3 (P20309 whole entry): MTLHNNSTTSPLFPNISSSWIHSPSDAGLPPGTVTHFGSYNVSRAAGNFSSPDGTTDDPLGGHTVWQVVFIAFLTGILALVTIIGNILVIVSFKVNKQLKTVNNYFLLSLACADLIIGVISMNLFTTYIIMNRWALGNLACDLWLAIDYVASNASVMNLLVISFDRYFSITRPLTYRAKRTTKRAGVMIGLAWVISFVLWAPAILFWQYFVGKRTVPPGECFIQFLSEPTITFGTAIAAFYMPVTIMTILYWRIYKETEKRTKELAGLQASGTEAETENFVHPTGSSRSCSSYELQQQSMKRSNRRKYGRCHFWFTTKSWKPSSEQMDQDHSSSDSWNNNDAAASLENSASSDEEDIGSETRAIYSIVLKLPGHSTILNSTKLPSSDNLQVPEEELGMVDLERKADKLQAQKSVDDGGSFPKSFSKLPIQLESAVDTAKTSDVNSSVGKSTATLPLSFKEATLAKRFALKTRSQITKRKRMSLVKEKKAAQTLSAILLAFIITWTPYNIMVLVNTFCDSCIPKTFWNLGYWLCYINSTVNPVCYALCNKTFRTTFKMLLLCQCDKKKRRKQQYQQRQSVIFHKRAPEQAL

[21] = target: Melanin-concentrating hormone receptor 1 (Rattus norvegicus) (UniProt P97639); test: Inhibition of chimeric rat/human MCH1R at 10 uM
Sequence of Melanin-concentrating hormone receptor 1 (Rattus norvegicus) (P97639 whole entry): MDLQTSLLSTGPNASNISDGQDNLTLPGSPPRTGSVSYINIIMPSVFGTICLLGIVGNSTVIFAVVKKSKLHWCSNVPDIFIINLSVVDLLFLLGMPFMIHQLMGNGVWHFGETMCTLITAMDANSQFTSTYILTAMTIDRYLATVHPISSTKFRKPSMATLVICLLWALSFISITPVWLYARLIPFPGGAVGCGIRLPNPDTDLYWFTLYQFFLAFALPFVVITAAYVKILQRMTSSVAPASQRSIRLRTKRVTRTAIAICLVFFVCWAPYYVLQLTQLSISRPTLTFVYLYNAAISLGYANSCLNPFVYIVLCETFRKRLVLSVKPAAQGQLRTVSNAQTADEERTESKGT
In short: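 Single-concentration test at 10 µM, reported as percent inhibition of MCH1R; values averaged from at least two replicates.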

T1 sequence (P97639 whole entry, looked up): as the sequence (P97639 whole entry) above

Row | Ki [1] | CLint scaled [2] | SMILES | other results
1 | 3.1 nM |  | CN[C@H]1CCN(c2ccc(-n3ncc4cc(-c5ccc(C(F)(F)F)cc5)sc4c3=O)cn2)C1 | 
2 | 1.3 nM | 43.2 L/h/kg | CN[C@@H]1CCN(c2ccc(-n3ncc4cc(-c5ccc(OC)cc5)sc4c3=O)cn2)C1 | 
3 | 10 nM | 0.36 L/h/kg | CN[C@@H]1CCN(c2ccc(-n3ncc4cc(-c5ccc(C(F)(F)F)cc5)ccc4c3=O)cn2)C1 | 
4 | 8.4 nM | 1.56 L/h/kg | CN[C@H]1CCN(c2ccc(-n3ncc4cc(-c5ccc(C(F)(F)F)cc5)ccc4c3=O)cn2)C1 | 
5 | 1.5 nM | 0.72 L/h/kg | CN[C@@H]1CCN(c2ccc(-n3ncc4cc(-c5ccc(Cl)cc5)ccc4c3=O)cn2)C1 | 
6 |  |  | CNC1CCN(c2ccc(NC(=O)c3ccc(-c4ccccc4)cc3)cn2)C1 (stereo not given) | Ki [3]: 200 nM
7 | 2 nM | 0.72 L/h/kg | CN[C@H]1CCN(c2ccc(-n3ncc4cc(-c5ccc(F)cc5)sc4c3=O)cn2)C1 | 
8 | 1.2 nM | 0.534 L/h/kg | CN[C@H]1CCN(c2ccc(-n3ncc4cc(-c5ccc(Cl)cc5)ccc4c3=O)cn2)C1 | half-life [4]: 9.4 h; clearance [5]: 1.02 L/h/kg; bioavailability [6]: 22%; IC50 [7]: 8.5 nM; Cmax [8]: 0.14 µg/mL; Kp at 1 h [9]: 7.8; concentration at 1 h [10]: 94 ng/g; AUC [11]: 2.2 µg·h/mL; Vd [12]: 14 L/kg; Kp at 4 h [13]: 23; concentration at 4 h [14]: 1700 ng/g
9 | 1.9 nM | 0.504 L/h/kg | CN[C@@H]1CCN(c2ccc(-n3ncc4cc(-c5ccc(Cl)cc5)sc4c3=O)cn2)C1 | 
10 | 14 nM | 2.88 L/h/kg | CN(C)[C@H]1CCN(c2ccc(-n3ncc4cc(-c5ccc(C(F)(F)F)cc5)n(C)c4c3=O)cn2)C1 | 
11 | 1.6 nM | 0.96 L/h/kg | O=c1c2ccc(-c3ccc(Cl)cc3)cc2cnn1-c1ccc(N2CC[C@H](N3CCCC3)C2)nc1 | 
12 | 11 nM | 0.528 L/h/kg | CN[C@H]1CCN(c2ccc(-n3ncc4cc(-c5ccc(OC)cc5C)ccc4c3=O)cn2)C1 | 
13 | 2.6 nM | 9.3 L/h/kg | CCc1ccc(-c2cc3cnn(-c4ccc(N5CC[C@@H](NC)C5)nc4)c(=O)c3s2)cc1 | 
14 | 1.9 nM | 0.552 L/h/kg | CCN[C@H]1CCN(c2ccc(-n3ncc4cc(-c5ccc(Cl)cc5)ccc4c3=O)cn2)C1 | 
15 | 2.5 nM | 0.492 L/h/kg | CN[C@@H]1CCN(c2ccc(-n3ncc4cc(-c5ccc(F)cc5)sc4c3=O)cn2)C1 | 
16 | 1.1 nM | 0.72 L/h/kg | CN(C)[C@H]1CCN(c2ccc(-n3ncc4cc(-c5ccc(Cl)cc5)ccc4c3=O)cn2)C1 | 
17 | 21 nM | 1.68 L/h/kg | CN(C)[C@H]1CCN(c2ccc(-n3ncc4cc(-c5ccc(C(F)(F)F)cc5)oc4c3=O)cn2)C1 | 
18 | 3.3 nM | 0.51 L/h/kg | CN[C@@H]1CCN(c2ccc(-n3ncc4cc(-c5ccc(C(F)(F)F)cc5)sc4c3=O)cn2)C1 | half-life [4]: 11 h; Selectivity ratio [15]: 50; clearance [5]: 0.258 L/h/kg; bioavailability [6]: 24%; concentration at 336 h [16]: 0.79 µM; IC50 [7]: 7.7 nM; Cmax [8]: 0.5 µg/mL; Ki [17]: 260 nM; Kp at 1 h [9]: 1.4; inhibition at 5 µM (CYP2D6): < 10%; concentration at 1 h [10]: 190 ng/g; AUC [11]: 8.4 µg·h/mL; IC50 [18]: 1800 nM; Vd [12]: 4.1 L/kg; Kp at 4 h [13]: 3.1; concentration at 4 h [14]: 1200 ng/g; inhibition at 5 µM (CYP3A4): < 10%; concentration at 24 h [19]: 0.28 µM; Ki [20]: 160 nM
19 | 4.4 nM | 1.08 L/h/kg | CN(C)[C@H]1CCN(c2ccc(-n3ncc4cc(-c5ccc(C(F)(F)F)cc5)sc4c3=O)cn2)C1 | 
20 | 1.1 nM | 1.26 L/h/kg | CN(C)[C@@H]1CCN(c2ccc(-n3ncc4cc(-c5ccc(Cl)cc5)ccc4c3=O)cn2)C1 | 

Row | SMILES | Ki [1] | CLint scaled [2] | other results
21 | CN(C)[C@H]1CCN(c2ccc(-n3ncc4cc(-c5ccc(C(F)(F)F)cc5)[se]c4c3=O)cn2)C1 |  | 1.62 L/h/kg | inhibition [21]: 28%
